≈ marks a conversion by molar mass, not a printed value. Calls of active or inactive are those of the source. No cut-off for these calls is given here.
How the values were obtained:
[1] = target: T1, Dual specificity tyrosine-phosphorylation-regulated kinase 2 (Homo sapiens, UniProt Q92630); assay: Inhibition of Dyrk2 (unknown origin)
T1 sequence (Q92630 whole entry): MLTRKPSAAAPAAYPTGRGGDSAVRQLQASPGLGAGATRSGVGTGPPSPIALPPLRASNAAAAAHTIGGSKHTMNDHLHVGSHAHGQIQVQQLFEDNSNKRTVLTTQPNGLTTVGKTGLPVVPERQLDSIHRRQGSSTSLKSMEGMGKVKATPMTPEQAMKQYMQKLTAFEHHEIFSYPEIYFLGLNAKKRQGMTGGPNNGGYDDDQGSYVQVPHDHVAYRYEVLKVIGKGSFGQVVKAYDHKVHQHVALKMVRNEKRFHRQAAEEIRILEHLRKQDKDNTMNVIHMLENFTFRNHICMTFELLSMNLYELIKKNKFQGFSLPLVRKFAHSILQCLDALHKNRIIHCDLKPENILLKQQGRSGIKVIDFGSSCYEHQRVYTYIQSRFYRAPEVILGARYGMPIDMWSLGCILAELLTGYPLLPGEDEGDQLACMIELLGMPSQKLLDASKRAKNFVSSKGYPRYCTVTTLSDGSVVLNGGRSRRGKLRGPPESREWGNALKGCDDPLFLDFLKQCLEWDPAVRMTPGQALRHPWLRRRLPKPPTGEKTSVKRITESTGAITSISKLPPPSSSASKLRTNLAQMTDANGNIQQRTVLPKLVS

[2] = Oral bioavailability in Wistar Han rat at 3 umol/kg; format: ADME, organism-based; settings: in vivo
[3] = Clearance in Wistar Han rat plasma at 2 umol/kg; format: ADME, cell-free
[4] = Intrinsic clearance in Wistar Han rat hepatocytes assessed per 10^6 cells; format: ADME, cell-based, Hepatocyte; settings: read-out: CLH
In short: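 Intrinsic clearance in Wistar Han rat hepatocytes, expressed as μL/min/1 × 10⁶ cells.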

A-375 = assay: Cytotoxicity against human A375 cells at 1.33 uM after 72 hrs by calcein green AM/propidium iodide staining-based assay in presence of AZD6244 relative to control; format: functional, cell-based
In short: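 A375 melanoma cells treated with AZD6244 with or without Dyrk1B inhibitor at 1.33 μM for 72 h. Viability by calcein green AM and propidium iodide staining; percentage of dead cells is mean and SEM of at least two separate experiments.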

[5] = target: Insulin-like growth factor 1 receptor (Homo sapiens, UniProt P08069); assay: Inhibition of human recombinant N-terminal His6-tagged IGF-1R using fluorescence substrate after 80 mins by caliper off-chip incubation mobility shift assay
Sequence of Insulin-like growth factor 1 receptor (P08069 31-736 limits assumed): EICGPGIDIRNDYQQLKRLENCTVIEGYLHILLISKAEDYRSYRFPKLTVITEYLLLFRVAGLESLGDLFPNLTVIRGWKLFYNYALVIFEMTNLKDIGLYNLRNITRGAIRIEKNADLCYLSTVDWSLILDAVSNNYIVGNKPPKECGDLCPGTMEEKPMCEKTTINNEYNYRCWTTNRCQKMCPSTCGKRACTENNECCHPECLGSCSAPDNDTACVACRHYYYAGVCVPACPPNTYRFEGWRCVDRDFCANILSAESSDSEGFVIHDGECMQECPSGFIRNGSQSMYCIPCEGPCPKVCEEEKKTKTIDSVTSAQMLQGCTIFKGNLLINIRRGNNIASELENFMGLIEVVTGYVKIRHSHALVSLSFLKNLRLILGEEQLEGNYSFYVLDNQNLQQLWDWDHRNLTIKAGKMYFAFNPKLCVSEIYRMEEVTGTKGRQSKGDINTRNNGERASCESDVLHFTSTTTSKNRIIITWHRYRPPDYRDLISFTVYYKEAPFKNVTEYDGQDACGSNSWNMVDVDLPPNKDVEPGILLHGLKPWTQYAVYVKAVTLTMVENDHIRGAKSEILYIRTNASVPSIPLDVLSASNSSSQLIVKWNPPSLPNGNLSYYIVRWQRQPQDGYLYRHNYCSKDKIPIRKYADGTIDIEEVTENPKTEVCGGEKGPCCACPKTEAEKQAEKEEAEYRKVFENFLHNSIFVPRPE
Sequence of Insulin-like growth factor 1 receptor (P08069 741-1367 limits assumed): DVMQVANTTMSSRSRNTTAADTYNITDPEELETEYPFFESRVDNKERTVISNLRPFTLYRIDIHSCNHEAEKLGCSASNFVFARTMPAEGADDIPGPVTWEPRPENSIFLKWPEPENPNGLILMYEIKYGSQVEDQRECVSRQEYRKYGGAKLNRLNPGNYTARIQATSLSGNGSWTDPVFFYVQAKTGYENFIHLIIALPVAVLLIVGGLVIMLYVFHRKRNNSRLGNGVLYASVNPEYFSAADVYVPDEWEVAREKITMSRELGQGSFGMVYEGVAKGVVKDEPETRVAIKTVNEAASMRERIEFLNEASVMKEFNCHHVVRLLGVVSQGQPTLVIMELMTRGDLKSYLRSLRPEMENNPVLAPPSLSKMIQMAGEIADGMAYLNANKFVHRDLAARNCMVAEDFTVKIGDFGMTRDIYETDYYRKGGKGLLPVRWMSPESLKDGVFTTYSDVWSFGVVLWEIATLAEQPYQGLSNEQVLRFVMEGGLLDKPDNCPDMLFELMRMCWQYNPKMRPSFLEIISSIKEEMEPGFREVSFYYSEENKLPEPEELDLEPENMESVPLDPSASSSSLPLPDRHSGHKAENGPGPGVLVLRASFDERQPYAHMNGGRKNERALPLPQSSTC

[6] = target: Cyclin-dependent kinase 2 (Homo sapiens, UniProt P24941); assay: Inhibition of human recombinant full length C-terminal His6-tagged CDK2 expressed in baculovirus infected Sf21 insect cells using fluorescence substrate after 60 mins by caliper off-chip incubation mobility shift assay
[7] = Aqueous solubility of the compound at pH 7.4; format: physicochemical; settings: buffer
[8] = target: T2, Dual specificity tyrosine-phosphorylation-regulated kinase 1B (Homo sapiens, UniProt Q9Y463); assay: Inhibition of human full length C-terminal c-Myc tagged Dyrk1B phosphorylation overexpressed in monkey COS1 cells after 5 hrs by ELISA; format: cell-based, COS-1
T2 sequence (Q9Y463 whole entry): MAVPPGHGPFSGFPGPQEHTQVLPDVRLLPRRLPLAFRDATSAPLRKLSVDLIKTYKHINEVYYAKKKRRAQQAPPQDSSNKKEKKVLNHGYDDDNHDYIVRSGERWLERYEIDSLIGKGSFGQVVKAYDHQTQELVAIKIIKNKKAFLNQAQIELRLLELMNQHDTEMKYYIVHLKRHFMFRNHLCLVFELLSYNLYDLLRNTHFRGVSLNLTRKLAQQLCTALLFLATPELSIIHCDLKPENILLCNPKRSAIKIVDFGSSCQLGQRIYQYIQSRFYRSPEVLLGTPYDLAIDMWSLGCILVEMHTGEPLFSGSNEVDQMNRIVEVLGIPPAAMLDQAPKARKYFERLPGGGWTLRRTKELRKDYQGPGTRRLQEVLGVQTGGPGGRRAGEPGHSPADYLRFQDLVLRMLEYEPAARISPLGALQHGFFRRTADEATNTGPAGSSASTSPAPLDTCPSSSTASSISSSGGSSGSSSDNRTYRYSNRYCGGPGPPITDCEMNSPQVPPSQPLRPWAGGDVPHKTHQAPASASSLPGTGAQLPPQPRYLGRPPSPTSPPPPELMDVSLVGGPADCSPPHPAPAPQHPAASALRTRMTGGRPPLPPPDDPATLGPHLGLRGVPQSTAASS

[9] = Permeability across human Caco2 cells; format: ADME, cell-based; settings: caco-2
[10] = target: T2, Dual specificity tyrosine-phosphorylation-regulated kinase 1B; assay: Inhibition of recombinant Dyrk1B (unknown origin) using FITC-Asp-His-Thr-Gly-Phe-Leu-Thr-Glu-Tyr-Val-Ala-Thr-Arg-NH2 as substrate after 60 mins

COc1cc(N2CCN(C)CC2)ccc1Nc1nccc(-c2cn(C)c3cnccc23)n1
IC50 [1]: 190 nM | bioavailability [2]: 22% | clearance [3]: 27 mL/min/kg | hepatocyte CLint [4]: 18 µL/min/1e6 cells | Activity (A-375): inactive | IC50 [5]: 779 nM | IC50 [6]: 4470 nM | solubility [7]: > 755 µM

Cn1cc(-c2ccnc(-c3ccc(S(C)(=O)=O)cc3)n2)c2ccncc21
IC50 [8]: 810 nM | bioavailability [2]: 37% | clearance [3]: 23 mL/min/kg | permeability [9]: permeable | IC50 [10]: 12 nM | hepatocyte CLint [4]: 8 µL/min/1e6 cells | IC50 [5]: > 10000 nM | IC50 [6]: > 100000 nM | solubility [7]: 2 µM (≈ 0.729 µg/mL)

— ChEMBL document CHEMBL3421608, “Discovery and optimization of a novel series of Dyrk1B kinase inhibitors to explore a MEK resistance hypothesis” (J Med Chem, 2015)
